What was measured:
[1] = folding enthalpy; higher = less favourable; fluorescence melt of hairpins on a sequencing array, two-state fit; settings: sodium 0.088 M
Procedure, shortened: (§1)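 Folding enthalpy and melting temperature were estimated with bootstrapped two-state fits and combined across four replicates by inverse-variance weighting, with fitted temperatures raised by 9.35 °C to match UV melts. The data were Cy3 fluorescence of library hairpins, with annealed Cy3 and quencher oligos, on a sequenced MiSeq flow cell in 50 mM Na-HEPES pH 8.0, 25 mM NaCl, imaged in 2.5 °C steps up to 60 °C and normalised to pre-quench Cy3 and control constructs.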

[2] = melting temperature; fluorescence melt of hairpins on a sequencing array, two-state fit, raised by 9.35 °C to match UV melts; settings: sodium 0.088 M
Procedure, shortened: as §1

Sequence | folding enthalpy [1] [kcal/mol] | Tm [2] [°C]
GATCCAGATTGGATC ((((((...)))))) | -34.1 | 50.6
GCCTGGCGAAAGCCGGC (((.(((....)))))) | -16.5 | 68.1
GCGCGGCGAAAGCTCCGC (((..((....))..))) | -20.3 | 58.3
GTCGAGCGAAAGCTAGAC (((.(((....))).))) | -33.5 | 60.5
GCACAGCGAAAGCTTCGC ((..(((....)))..)) | -12.4 | 39.8
GATCCGGAAGCGGATC ((((((....)))))) | -33.2 | 59.8
GCTTGGCGAAAGCTATGC ((.(.((....)).).)) | -15.6 | 47.9
GATCGTGCCAACGATC ((((((....)))))) | -29.7 | 66.6
GGGTAGGGAAACCTATCC ((.((((....)))).)) | -29.7 | 46.6
GCGTTCCGACGC ((((....)))) | -27.8 | 58
TGCGGGAAACCGCA (((((....))))) | -15.7 | 66.5
GATCGTACTAACGATC ((((((....)))))) | -39.1 | 54.8
GTACGAGGAAACTTGTAC ((((.((....)).)))) | -37.1 | 44
GCGGCAGGAAACTGTCGC (((.(((....))).))) | -38.1 | 67.3
GATCTACCGGTAGATC ((((((....)))))) | -43.4 | 53.2
GGTATACGAAAGTAAACC (((.(((....))).))) | -28.4 | 43.6
GTGTGGGGAAACCCACGC (.(((((....))))).) | -14.2 | 58.8
GCCCTCGGAAACGAGAGC ((.((((....)))).)) | -27.2 | 49.1
GGTCGGCGAAAGCCAACC (((.(((....))).))) | -21 | 55.3
GTTTCCGGAAACAGAAAC (((((.(....).))))) | -13.2 | 35.1
GTCGAAGGAAACCTCGAC (((((.(....).))))) | -31.8 | 48
GACGTTGGAAACGACGTC (((((.(....).))))) | -35.1 | 55.8
GCGAGGAGTCGC ((((....)))) | -13.4 | 52.8
GCGAACCGAAAGGTCCGC (((.(((....))).))) | -44.5 | 62.8

Sequence | folding enthalpy [1] [kcal/mol] | Tm [2] [°C]
GATCCTGAATAGGATC ((((((....)))))) | -39.2 | 59
GGCTGCGAAAGCACGCC ((((((....))).))) | -29.6 | 65.2
GATCCTCTGAAGGATC ((((((....)))))) | -36.8 | 51.6
GATCTTCTGTAAGATC ((((((....)))))) | -34.7 | 43.1
GCTCCGCGAAAGCCTAGC (((..((....))..))) | -10.7 | 34.7
GCGAGCGGAAACGCTTGC ((.((((....)))).)) | -34.4 | 61.9
GATCGGCGAACCGATC ((((((....)))))) | -38.2 | 56.2
GCGAGTTCTCGC ((((....)))) | -25.6 | 56.2
GCAAATTCGAAAGAATGC (((..(((....)))))) | -18.4 | 35.8
GATCTATTGTTAGATC ((((((....)))))) | -35.9 | 42.5
GATCCGCCCTCGGATC ((((((....)))))) | -40.6 | 57.1
GTGCCCGGAAACGGGTAC ((.((((....)))).)) | -30 | 62.9
GAAATACGAAAGTATTC (((.(((....)))))) | -12.8 | 38.9
GCCCTGCCGAAAGGCGGC (((..(((....)))))) | -9.83 | 54.9
GTGGACGAAAGTCACCAC ((((((....)))..))) | -16.4 | 38
CGATCGGAAACGATTCG ((((((....))).))) | -24.9 | 43.7
GGGTTAGGAAACTAACCC (((((((....))))))) | -47.6 | 61.3
GCAAGCCCGAAAGGGTGC (((..(((....)))))) | -14.4 | 47.2
GATCAGGTGCTGATC ((((((...)))))) | -39 | 48.6
GCGTGTCGAAAGACCGC (((.(((....)))))) | -33 | 67
GTATACGCGAAAGCGTAC (((..(((....)))))) | -7.12 | 37.9
GAGGCAGGAAACTACCTC ((((.((....)).)))) | -26.9 | 40.3
GAGCCACGAAAGTGCTC (((.(((....)))))) | -19.9 | 54.2
CGTCCGGAAACGGCAACG ((((((....)))..))) | -14.8 | 38.5

Sequence | folding enthalpy [1] [kcal/mol] | Tm [2] [°C]
GGGCTTCGAAAGAAACCC (((.(((....))).))) | -30.2 | 49.6
GCTGGGCGAAAGCCGAGC (((.(((....))).))) | -38.5 | 58.6
GATCGTTAGTACGATC ((((((....)))))) | -47.3 | 53.2
GTTGGGGGAAACCCTAGC (.(.(((....))).).) | -9.75 | 24.6
GAATCCGAAAGGAGTTC ((((((....))).))) | -15.9 | 35.3
GATCTTTCTCAAGATC ((((((....)))))) | -33.4 | 42.6
GGCGATGGAAACGTCGTC (.(((.(....).))).) | -39.5 | 46.2
GTTTGGGGAAACCCAAAC (((((((....))))))) | -42.3 | 59
GCACGGCGAAAGCCTGGC ((..(((....)))..)) | -15.2 | 51.7
GAGGTCGGAAACGACTTC ((.((((....)))).)) | -20.9 | 48.6
GATCTATTCATAGATC ((((((....)))))) | -35.8 | 49.9
GCGGAACACCGC ((((....)))) | -23.2 | 54.6
GATCGGCCGCCGATC ((((((...)))))) | -36.6 | 55.7
GTTTGACGAAAGTCCAAC (((.(((....))).))) | -20.6 | 40.5
GACAGGCGAAAGCCAGTC (((.(((....))).))) | -25.8 | 58.1
AGCTAGAAATAGCT (((((....))))) | -14.9 | 41.3
GACGCGCGAAAGCGGTC (((.(((....)))))) | -14 | 55
GTTCTGCCGAAAGGCAAC (((..(((....)))))) | -7.25 | 25.1
GGGTCGTCGAAAGACCCC (((..(((....)))))) | -21.6 | 52.6
GATCTAGATTTAGATC ((((((....)))))) | -28.4 | 38.4
GCACTTGGAAACGAGTGC (((((.(....).))))) | -54.9 | 54.1
GCACACGAAAGTGAGTGC ((((((....)))..))) | -30.9 | 51.7
GCTACCGAAAGGTCCAGC ((((((....)))..))) | -11.4 | 29
CGCTCGGAAACGAAGGCG ((((((....)))..))) | -29.6 | 44.7

Sequence | folding enthalpy [1] [kcal/mol] | Tm [2] [°C]
GCCGAGGGAAACCTCAGC ((.((((....)))).)) | -23.7 | 43.1
GATCTTATCAAGATC ((((((...)))))) | -29.7 | 46
GATCCATAATGGATC ((((((...)))))) | -34.8 | 49.6
GATTCTCCGAAAGGAATC (((..(((....)))))) | -14.2 | 28.2
CGCTACGGAAACGTGCG (((.(((....)))))) | -33.2 | 53.3
GTCGTGGGAAACTACGGC (.(((.(....).))).) | -25.6 | 44.7
GATCGTTGTCACGATC ((((((....)))))) | -40.9 | 54.9
GTGATCGAAAGATGCCAC ((((((....)))..))) | -11.5 | 24.4
GATCGCTCACGCGATC ((((((....)))))) | -41.2 | 67.8
GCGAAAGGAAACCTTCGC (((((.(....).))))) | -34.4 | 48.8
GCCCGTCCGAAAGGAGGC (((..(((....)))))) | -13.9 | 43.6
GATCCGTCTCCGGATC ((((((....)))))) | -39.8 | 58.4
GATCCGAGTACGGATC ((((((....)))))) | -40.8 | 58.6
GCACAGCGAAAGCGGGGC ((.(.((....)).).)) | -34.6 | 65.9
GGATCGGAAACGATCC ((((((....)))))) | -28.6 | 66.2
GCGACCGGAAACGACCGC (((..((....))..))) | -27.4 | 41.8
GTCAAGGGAAACCTCGAC (((.(((....))).))) | -19.1 | 37.5
GCTATGCGAAAGCACCGC ((..(((....)))..)) | -8.22 | 31.9
GATGTCGGAAACGACATC (((((((....))))))) | -36.4 | 68.4
GGACGACCGAAAGGTTCC (((..(((....)))))) | -13.8 | 31.3
GTCTCCCGAAAGGGGGAC (((.(((....))).))) | -32.4 | 65.9

— the array DNA melting data of Ke et al. (doi:10.1101/2024.01.08.574731)
